Experimental data gathered from unrelated publications.
Each line is one published result; the experiments were not run side by side.
Observed: cell growth or viability

Structure (SMILES)	cell line	test	conditions	measurement	value
CC(C)(C)c1nc(-c2cccc(NS(=O)(=O)c3c(F)cccc3F)c2F)c(-c2ccnc(N)n2)s1	WM 266-4	MTT	100 µM, 48 h	viability	38.1%
COc1ccc2c(c1)/C(=N/NC(=O)c1cc3ccccc3[nH]1)C(=O)N2	ZR75		30 µM	inhibition	65.9%
Cc1cc(C)n(C(=S)[S][Au][PH](CCCCCC[PH]([Au][S]C(=S)n2nc(C)cc2C)(c2ccccc2)c2ccccc2)(c2ccccc2)c2ccccc2)n1	KM12			GI50	0.386 µM
Cn1c(=O)c(NN=C2C(=O)Nc3ccc(F)cc32)nc2ccccc21	ZR75		30 µM	inhibition	22.6%
Cc1ccc(C(CS(=O)(=O)c2ccccc2)=NNc2nc(C)c(N=Nc3cccc(C)c3)s2)cc1	WM 266-4	MTT	100 µM, 48 h	viability	32.8%
Cn1c(=O)c(NN=C2C(=O)Nc3ccc(Br)cc32)nc2ccccc21	ZR75		30 µM	inhibition	62.1%
O=C1Nc2ccc(Cl)cc2/C1=N/NC(=O)c1cc2ccccc2[nH]1	ZR75		30 µM	inhibition	53.9%
COc1ccc2c(c1)C(=NNc1nc3ccccc3n(C)c1=O)C(=O)N2	ZR75		30 µM	inhibition	76%
CNC(=O)c1cc(Oc2ccc(NC(=O)Nc3ccc(Cl)c(C(F)(F)F)c3)cc2)ccn1	WM 266-4	MTT	100 µM, 48 h	viability	33.9%
C=CC(=O)N1CCC[C@@H](n2nc(-c3ccc(Oc4ccccc4)cc3)c3c(N)ncnc32)C1	JeKo-1	ATP luminescence	72 h	GI50	20.1 µM
COc1ccc2c(c1)C(=NNc1ncnc3cc(OC)c(OC)cc13)C(=O)N2	ZR75		10 µM	inhibition	32%
Cn1cc(-c2cc(N3CCCCS3(=O)=O)ccc2Oc2ccc(F)cc2F)c2c(F)c[nH]c2c1=O	MOLM-14	CCK-8	72 h	GI50	0.0081 µM
Cc1ccc2c(c1)C(=NNc1nnc(Cc3ccccc3)c3ccccc13)C(=O)N2	ZR75		30 µM	inhibition	69.6%
COc1cccc(Oc2ccccc2NC(=O)CNC(=O)c2cccc3ccccc23)c1	SR	SRB	48 h	GI50	0.115 µM
O=C(N/N=C1\C(=O)N(c2ccccc2)c2ccccc21)c1cc2ccccc2[nH]1	ZR75		30 µM	inhibition	92.2%
Cc1ccc(C(CS(=O)(=O)c2ccccc2)=NNc2nc(-c3ccc(OCCCCOc4ccc(-c5csc(NN=C(CS(=O)(=O)c6ccccc6)c6ccc(C)cc6)n5)cc4)cc3)cs2)cc1	WM 266-4	MTT	0.4 µM, 48 h	viability	77%
O=C(Nc1cnn2ccc(N3CCC[C@@H]3c3cc(F)ccc3F)nc12)N1CC[C@H](O)C1	KM12	ATP luminescence	72 h	IC50	> 50 µM
CN1C(=O)/C(=N\NC(=O)c2cc3ccccc3[nH]2)c2cc(F)ccc21	ZR75		30 µM	inhibition	78.8%
NC(=S)NN=C(CS(=O)(=O)c1ccccc1)c1ccc(F)cc1	WM 266-4	MTT	100 µM, 48 h	viability	24.4%
CCN(CC)CCNC(=O)c1c(C)[nH]c(/C=C2\C(=O)Nc3ccc(F)cc32)c1C	ZR75		30 µM	inhibition	90.7%
COc1ccc(-c2nc(NN=C3C(=O)Nc4ccc(F)cc43)c3ccccc3n2)cc1OC	ZR75		30 µM	inhibition	26.5%
CN1CCN(c2ccc(C(=O)Nc3n[nH]c4ccc(Cc5cc(F)cc(F)c5)cc34)c(NC3CCOCC3)c2)CC1	KM12	ATP luminescence	72 h	IC50	23.6 µM
CN1C(=O)/C(=N\NC(=O)c2cc3ccccc3[nH]2)c2cc(Cl)ccc21	ZR75		30 µM	inhibition	81.8%
Cc1ccc(C(CS(=O)(=O)c2ccccc2)=NN=C2N=C(c3ccc(Br)cc3)CS2)cc1	WM 266-4	MTT	25 µM, 48 h	viability	42.1%
Cn1c(=O)c(NN=C2C(=O)Nc3ccc(Cl)cc32)nc2ccccc21	ZR75		30 µM	inhibition	29.8%
O=C(Nc1ccc(F)cc1)Nc1cccc(C(=O)Nc2ccc3[nH]ncc3c2)c1	KM12	ATP luminescence	72 h	IC50	40.3 µM
COc1ccc2c(c1)C(=NNc1nc(-c3ccc(OC)c(OC)c3)nc3ccccc13)C(=O)N2	ZR75		30 µM	inhibition	23.1%
O=C1Nc2ccc(Br)cc2/C1=N/NC(=O)c1cc2ccccc2[nH]1	ZR75		30 µM	inhibition	58.9%
Cc1ccc(C(CS(=O)(=O)c2ccccc2)=NNC2=NC(=O)C(=NNc3ccccc3)S2)cc1	WM 266-4	MTT	6.3 µM, 48 h	viability	48.2%
